Measurements reported in ChEMBL document CHEMBL1949493, “Discovery of s-nitrosoglutathione reductase inhibitors: potential agents for the treatment of asthma and other inflammatory diseases” (ACS Med Chem Lett, 2011).
Each block holds one molecule with its values, some of them ahead of it. The source made the active and inactive calls. No cut-off for these calls is given here.

Legend:
[1] = biological target: Voltage-gated inwardly rectifying potassium channel KCNH2 (Homo sapiens, UniProt Q12809); assay: Inhibition of human ERG
Chain of Voltage-gated inwardly rectifying potassium channel KCNH2 (Q12809 whole entry): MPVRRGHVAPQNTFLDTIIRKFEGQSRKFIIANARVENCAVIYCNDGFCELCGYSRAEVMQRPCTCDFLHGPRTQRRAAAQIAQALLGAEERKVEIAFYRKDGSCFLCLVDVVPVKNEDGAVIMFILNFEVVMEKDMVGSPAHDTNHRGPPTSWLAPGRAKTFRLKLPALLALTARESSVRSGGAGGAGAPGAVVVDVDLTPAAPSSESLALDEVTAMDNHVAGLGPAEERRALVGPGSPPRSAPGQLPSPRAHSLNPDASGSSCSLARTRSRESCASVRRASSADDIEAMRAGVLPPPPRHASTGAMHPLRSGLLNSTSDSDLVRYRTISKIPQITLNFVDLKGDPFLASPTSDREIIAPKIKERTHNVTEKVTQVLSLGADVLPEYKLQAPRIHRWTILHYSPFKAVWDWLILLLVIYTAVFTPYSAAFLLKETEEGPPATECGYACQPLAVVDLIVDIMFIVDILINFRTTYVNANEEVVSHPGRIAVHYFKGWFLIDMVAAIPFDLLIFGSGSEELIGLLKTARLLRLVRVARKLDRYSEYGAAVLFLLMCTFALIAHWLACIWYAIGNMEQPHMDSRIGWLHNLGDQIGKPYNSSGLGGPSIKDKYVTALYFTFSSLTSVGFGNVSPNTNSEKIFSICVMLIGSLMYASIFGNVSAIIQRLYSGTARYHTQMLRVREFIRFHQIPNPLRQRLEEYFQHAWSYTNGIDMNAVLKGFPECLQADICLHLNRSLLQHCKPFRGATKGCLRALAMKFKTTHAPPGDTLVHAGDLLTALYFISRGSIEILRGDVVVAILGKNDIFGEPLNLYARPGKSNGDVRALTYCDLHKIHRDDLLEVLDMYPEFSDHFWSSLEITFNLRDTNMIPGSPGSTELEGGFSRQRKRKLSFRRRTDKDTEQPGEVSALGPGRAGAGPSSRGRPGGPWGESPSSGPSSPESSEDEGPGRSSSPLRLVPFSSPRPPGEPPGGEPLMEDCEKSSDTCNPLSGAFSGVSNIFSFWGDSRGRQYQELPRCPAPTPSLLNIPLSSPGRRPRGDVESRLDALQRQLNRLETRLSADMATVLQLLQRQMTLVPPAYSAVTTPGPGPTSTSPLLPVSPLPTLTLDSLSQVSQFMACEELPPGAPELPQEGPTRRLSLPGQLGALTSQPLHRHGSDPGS

Homo sapiens = species: Homo sapiens; assay: Inhibition of human recombinant delta2 opioid receptor at 10 uM by radioligand displacement assay
Procedure, shortened: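 Off-target screen measuring percent inhibition of receptor radioligand binding, with test compound at 10 μM.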

Mus musculus [2] = assay: Antiasthmatic activity in ovalbumin-sensitized BALB/c mouse assessed as inhibition of methacholine-induced bronchoconstriction at >/= 0.01 mg/kg, iv administered prior to metacholine-challenge by whole body plethysmography; assay type: functional, organism-based; parameters: dose 0.01 mg/kg; conditions: TDE = time-dependent effect
Mus musculus [3] = assay: Antiasthmatic activity in ovalbumin-sensitized iv dosed BALB/c mouse assessed as inhibition of methacholine-induced bronchoconstriction administered from 30 mins to 48 hrs prior to metacholine-challenge by whole body plethysmography; assay type: functional, organism-based
Salmonella typhimurium = assay: Mutagenic activity in Salmonella Typhimurium; assay type: toxicity, organism-based; conditions: salmonella enterica subsp. enterica serovar typhimurium
Mus musculus [4] = assay: Antiinflammatory activity in C57B1/6 mouse IBD model assessed as inhibition of DSS-induced inflammatory response at 1 mg/kg, iv or po administered for 10 days from 2 days prior to and up to 2 days post DSS-challenge; assay type: functional, organism-based; parameters: dose 1 mg/kg
Procedure, shortened: (§1)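 Mouse model of DSS-induced IBD. Dosing was oral or IV at 1 and 10 mg/kg/day for 10 days.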

[5] = Toxicity in iv dosed CD-1 mouse administered qd for 4 days measured on day 5; assay type: organism-based; conditions: in vivo
Procedure, shortened: (§2)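 Read-out was the no observable adverse effect level (NOAEL) in mg/kg/day.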

Mus musculus [6] = assay: Antiasthmatic activity in ovalbumin-sensitized BALB/c mouse assessed as inhibition of methacholine-induced bronchoconstriction at >/= 0.01 mg/kg, iv administered from 30 mins to 48 hrs prior to metacholine-challenge by whole body plethysmography; assay type: functional, organism-based; parameters: dose 0.01 mg/kg
[7] = Toxicity in po dosed CD-1 mouse administered qd for 4 days measured on day 5; assay type: organism-based; conditions: in vivo; procedure, shortened: as §2
Mus musculus [8] = assay: Antiasthmatic activity in ovalbumin-sensitized BALB/c mouse assessed as inhibition of ovalbumin-induced easonophil infiltration in lungs at >/= 0.0005 mg/kg, iv administered from 30 mins to 72 hrs prior to assessment by light microscopy; assay type: functional, organism-based; parameters: dose 0.0005 mg/kg
Procedure, shortened: (§3)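 Ovalbumin-induced asthma model in mice, dosed by single IV administration. Read-out was eosinophil infiltration into the lungs.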

Mus musculus [9] = assay: Antiinflammatory activity in C57B1/6 mouse IBD model assessed as inhibition of DSS-induced inflammatory response at 10 mg/kg, iv or po administered for 10 days from 2 days prior to and up to 2 days post DSS-challenge; assay type: functional, organism-based; parameters: dose 10 mg/kg; procedure, shortened: as §1
[10] = Inhibition of S-nitrosoglutathione reductase expressed in Escherichia coli using GSNO as substrate measured for 3 mins by spectrophotometry
[11] = Plasma clearance in BALB/c mouse at 2 mg/kg, iv; assay type: ADME, organism-based; parameters: dose 2 mg/kg, route intravenous
[12] = Oral bioavailability in BALB/c mouse at 10 mg/kg; assay type: ADME, organism-based; conditions: in vivo
Rattus norvegicus = species: Rattus norvegicus; assay: Antihypertensive activity in rat DAHL/S model assessed as reduction in high dietary salt-induced hypertension
Mus musculus [13] = assay: Antiasthmatic activity in ovalbumin-sensitized BALB/c mouse assessed as inhibition of methacholine-induced bronchoconstriction at 0.0005 to 30 mg/kg, iv administered from 30 mins to 48 hrs prior to assessment by whole body plethysmography
Mus musculus [14] = assay: Antiasthmatic activity in ovalbumin-sensitized BALB/c mouse assessed as inhibition of ovalbumin-induced easonophil infiltration into lungs at 0.0005 to 30 mg/kg, iv administered from 30 mins to 72 hrs prior to assesment by light microscopy; assay type: functional, organism-based; procedure, shortened: as §3
Mus musculus [15] = assay: Antiasthmatic activity in C57B1/6 mouse COPD model assessed as inhibition of porcine pancreatic elastase-induced emphysema at 0.1 to 10 mg/kg, po after 7 to 14 days by light microscopy; assay type: functional, organism-based

Compound: Cc1cc(C(N)=O)ccc1-n1c(CCC(=O)O)ccc1-c1ccccc1
clearance [11]: 11.8 mL/min/kg | bioavailability [12]: 46.8% | IC50 [10]: 0.36 µM

Compound: COc1ccc(-c2ccc(CCc3nnn[nH]3)n2-c2ccc(C(N)=O)cc2C)cc1
IC50 [10]: 1.53 µM

Compound: Cc1cc(C(N)=O)ccc1-n1c(CCC(=O)O)ccc1-c1ccc(F)cc1
IC50 [10]: 0.5 µM

Compound: Cc1cc(C(N)=O)ccc1-n1c(CCC(=O)O)ccc1-c1ccc(C(F)(F)F)cc1
IC50 [10]: 3.99 µM

Compound: Cc1cc(C(N)=O)ccc1-n1c(CCC(=O)O)ccc1-c1ccc(C(N)=O)cc1
IC50 [10]: 3.92 µM

Compound: Oc1ccc(-n2c(Cc3nnn[nH]3)ccc2-c2ccc(Br)cc2)cc1
IC50 [10]: 4.35 µM

Compound: Oc1ccc(-n2c(CCc3nnn[nH]3)ccc2-c2ccc(Br)cc2)cc1
IC50 [10]: 0.45 µM

Compound: COc1ccc(-c2ccc(CCC(=O)O)n2-c2ccc(C(N)=O)cc2)cc1
IC50 [10]: 0.46 µM

Compound: Cc1cc(C(N)=O)ccc1-n1c(CCC(=O)O)ccc1-c1ccc(Cl)cc1NC=O
IC50 [10]: 0.58 µM

Compound: COc1ccc(-c2ccc(CCC(=O)O)n2-c2ccc(C(N)=O)cc2C(F)(F)F)cc1
IC50 [10]: 0.45 µM

Compound: Cc1cc(C(N)=O)ccc1-n1c(Cc2nnn[nH]2)ccc1-c1ccc(Br)cc1
IC50 [10]: 0.56 µM

Compound: Cc1cc(C(N)=O)ccc1-n1c(CCC(=O)O)ccc1-c1ccc(Cl)cc1N(C)C
IC50 [10]: 0.35 µM

Compound: NC(=O)c1ccc(-n2c(CCC(=O)O)ccc2-c2ccccc2)cc1
clearance [11]: 8.9 mL/min/kg | bioavailability [12]: 86.5% | IC50 [10]: 0.57 µM

Compound: COc1ccc(-c2ccc(Cc3nnn[nH]3)n2-c2ccc(C(N)=O)cc2C)cc1
IC50 [10]: 2.91 µM

Compound: Cc1cc(C(N)=O)ccc1-n1c(CCC(=O)O)ccc1-c1ccc(C#N)cc1
clearance [11]: 25.5 mL/min/kg | bioavailability [12]: 16.3% | IC50 [10]: 0.563 µM

Molecules with a lower IC50 [10], results first:

inhibition (Homo sapiens): 66% | IC50 [10]: 0.02 µM
Compound: Cc1cc(C(N)=O)ccc1-n1c(CCC(=O)O)ccc1-c1ccc(-n2ccnc2)cc1 [N6022]
INH [1]: > 100 µM | Activity (Mus musculus [2]): tde | Activity (Mus musculus [3]): Dose-dependent effect | Activity (Salmonella typhimurium): Non-toxic | Activity (Mus musculus [4]): Active | NOAEL at 96 h [5]: 30 mg/kg | Activity (Mus musculus [6]): Active | NOAEL at 96 h [7]: 100 mg/kg | Activity (Mus musculus [8]): Active | Activity (Mus musculus [9]): Active

IC50 [10]: 0.19 µM
Compound: Cc1cc(C(N)=O)ccc1-n1c(CCc2nnn[nH]2)ccc1-c1ccc(Br)cc1

IC50 [10]: 0.17 µM
Compound: CCOc1cc(Cl)ccc1-c1ccc(CCC(=O)O)n1-c1ccc(C(N)=O)cc1C

IC50 [10]: 0.018 µM
Compound: Oc1ccc(-n2c(Cc3nnn[nH]3)ccc2-c2ccc(-n3ccnc3)cc2)cc1

IC50 [10]: 0.16 µM
Compound: Cc1cc(C(N)=O)ccc1-n1c(CCC(=O)O)ccc1-c1ccc(Cl)cc1C(N)=O

IC50 [10]: 0.19 µM
Compound: COc1ccc(-c2ccc(CCC(=O)O)n2-c2ccc(C(N)=O)cc2Cl)cc1

clearance [11]: 21.4 mL/min/kg | bioavailability [12]: 18% | IC50 [10]: 0.16 µM
Compound: Cc1cc(C(N)=O)ccc1-n1c(CCC(=O)O)ccc1-c1ccc(Br)cc1
Activity (Rattus norvegicus): Active | Activity (Mus musculus [4]): Active | NOAEL at 96 h [5]: 50 mg/kg | Activity (Mus musculus [13]): Active | Activity (Mus musculus [14]): Active | Activity (Mus musculus [9]): Active | Activity (Mus musculus [15]): Active

IC50 [10]: 0.16 µM
Compound: Cc1cc(C(N)=O)ccc1-n1c(CCC(=O)O)ccc1-c1ccc(O)cc1

IC50 [10]: 0.24 µM
Compound: COc1ccc(-c2ccc(CCC(=O)O)n2-c2ccc(C(N)=O)cc2F)cc1

IC50 [10]: 0.3 µM
Compound: Oc1ccc(-n2c(CCc3nnn[nH]3)ccc2-c2ccc(-n3ccnc3)cc2)cc1

IC50 [10]: 0.12 µM
Compound: Cc1cc(C(N)=O)ccc1-n1c(CCC(=O)O)ccc1-c1ccc(Cl)cc1F

IC50 [10]: 0.2 µM
Compound: COc1ccc(-c2ccc(CCC(=O)O)n2-c2ccc(C(N)=O)cc2C)c(Cl)c1

IC50 [10]: 0.33 µM
Compound: Cc1cc(C(N)=O)ccc1-n1c(CCC(=O)O)ccc1-c1ccc(Cl)cc1C(F)(F)F

clearance [11]: 16 mL/min/kg | bioavailability [12]: 20.7% | IC50 [10]: 0.12 µM
Compound: Cc1cc(C(N)=O)ccc1-n1c(CCC(=O)O)ccc1-c1ccc(Cl)cc1

IC50 [10]: 0.21 µM
Compound: COc1ccc(-c2ccc(CCC(=O)O)n2-c2ccc(C(N)=O)cc2C)cc1
Activity (Rattus norvegicus): Active | Activity (Mus musculus [4]): Active | NOAEL at 96 h [5]: 50 mg/kg | Activity (Mus musculus [13]): Active | Activity (Mus musculus [14]): Active | Activity (Mus musculus [9]): Active | Activity (Mus musculus [15]): Active

clearance [11]: 20.2 mL/min/kg | bioavailability [12]: 22.4% | IC50 [10]: 0.056 µM
Compound: COc1cc(Cl)ccc1-c1ccc(CCC(=O)O)n1-c1ccc(C(N)=O)cc1C
Activity (Rattus norvegicus): Active | Activity (Mus musculus [4]): Active | Activity (Mus musculus [13]): Active | Activity (Mus musculus [14]): Active | Activity (Mus musculus [9]): Active | Activity (Mus musculus [15]): Active

clearance [11]: 33.4 mL/min/kg | bioavailability [12]: 2.72% | IC50 [10]: 0.055 µM
Compound: Cc1cc(C(N)=O)ccc1-n1c(CCC(=O)O)ccc1-c1ccc(Cl)cc1O
Activity (Rattus norvegicus): Active | Activity (Mus musculus [4]): Active | Activity (Mus musculus [13]): Active | Activity (Mus musculus [14]): Active | Activity (Mus musculus [9]): Active | Activity (Mus musculus [15]): Active

IC50 [10]: 0.16 µM
Compound: Cc1cc(C(N)=O)ccc1-n1c(CCC(=O)O)ccc1-c1ccc(Cl)cc1Cl

IC50 [10]: 0.11 µM
Compound: CCCOc1cc(Cl)ccc1-c1ccc(CCC(=O)O)n1-c1ccc(C(N)=O)cc1C

clearance [11]: 22.4 mL/min/kg | bioavailability [12]: 21.8% | IC50 [10]: 0.096 µM
Compound: COc1cc(Br)ccc1-c1ccc(CCC(=O)O)n1-c1ccc(C(N)=O)cc1C
